One may read the IC50 as the concentration needed to halve the response being measured. By CC50 is commonly meant the concentration giving 50% cytotoxicity.

The results in this text go back to ChEMBL document CHEMBL4043073, “Boronic Acid Modifications Enhance the Anti-Influenza A Virus Activities of Novel Quindoline Derivatives” (J Med Chem, 2017).

The source made the active and inactive calls. The rule behind the calls is not given here.

The nature of series [1]: Selectivity index, ratio of CC50 for MDCK cells to IC50 for Influenza A virus (A/Puerto Rico/8/34(H1N1)) infected in MDCK cells assessed as reduction in virus-induced cytopathic effect. The class given is toxicity, cell-based. Particulars: dog, read-out: Ratio CC50/IC50. (In general: Damage to the host cells serves as the signal in cytopathic effect assays.)
The subject of series [2] is Influenza A virus. Put plainly: Antiviral activity against Influenza A virus (A/swine/Minnesota/02719/2009(H3N2)) infected in MDCK cells assessed as virus yeild reduction preincubated with virus at 37 degC for 1 hr followed by viral infection for 1 hr measured after 3 days by crystal violet staining based plaque assay. The class given is functional, cell-based. In a few lines:
(§1)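 Plaque reduction: about 50–100 PFU/well of PR8, Cal09 or Minnesota preincubated with compound (0–10 μM) 1 h at 37 °C. Mixture then adsorbed to MDCK monolayers 1 h at 4 °C. Overlay was DMEM with 1.5% agarose, DEAE-dextran and 1 μg/mL TPCK-trypsin for 3 days at 37 °C. Glutaraldehyde fix, crystal violet stain, plaque count; IC50 derived; n = 4.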

Series [3] in a line: Cytotoxicity against MDCK cells after 48 hrs by resazurin based fluorescence method. Type of series: cell-based, Canis lupus familiaris. The conditions noted are these: dog. In a few lines: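 Confluent MDCK, A549 or H1299 cells exposed in triplicate to compound for 48 h at 37 °C (A549/H1299 at 20 μM). Resazurin added to 0.2 mg/mL final for 16 h. Fluorescence read at ex 544 / em 595 nm; viability as % of untreated.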

Series [4] has as its system Influenza A virus. Put plainly: Antiviral activity against Influenza A virus (A/Puerto Rico/8/34(H1N1)) infected in MDCK cells assessed as reduction in virus titer preincubated with virus for 1 hr followed by viral infection measured after 24 hrs by crystal violet staining based plaque assay. The conditions noted are these: A/Puerto Rico/8/1934(H1N1). The class given is functional, cell-based. The method, boiled down:
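PR8 (MOI 1.0) preincubated with compound (2.5–10 μM) 1 h at 37 °C, then used to infect MDCK cells. After adsorption, medium with the same compound concentration was added. At 24 h p.i. supernatant virus titer was measured by plaque assay; n = 3.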

Series [5] concerns Influenza A virus. Put plainly: Antiviral activity against Influenza A virus (A/Puerto Rico/8/34(H1N1)) infected in MDCK cells assessed as reduction in viral HA titer by measuring reduction in chicken RBC […] after 24 hrs by hemagglutination test. The class given is functional, cell-based. The conditions noted are these: A/Puerto Rico/8/1934(H1N1). The method, boiled down: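 MDCK cells infected at MOI 3.0 (single-cycle) with PR8, Cal09 or swine H3N2 Minnesota, then treated with compound for 24 h. Supernatant HA titers were read by 2-fold serial dilution with an equal volume of 1% chicken RBCs, 60 min at 4 °C. Expressed as percent of untreated-cell HA titer; IC50 derived; n = 4.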

In series [6] the test system is Influenza A virus. Put plainly: Antiviral activity against Influenza A virus (A/Puerto Rico/8/34(H1N1)) infected in MDCK cells assessed as virus yeild reduction preincubated with virus at 37 degreeC for 1 hr followed by viral infection for 1 hr measured after 3 days by crystal violet staining based plaque assay. Type of series: functional, cell-based. The conditions noted are these: A/Puerto Rico/8/1934(H1N1). In a few lines: as §1

Series [7] has as its system Influenza A virus. In words: Antiviral activity against Influenza A virus (A/Puerto Rico/8/34(H1N1)) infected in MDCK cells assessed as virus yeild reduction at 10 uM preincubated with cells for 1 hr followed by viral infection for 1 hr measured at 24 hrs post infection by crystal violet staining based plaque assay. Type of series: functional, cell-based. The conditions noted are these: A/Puerto Rico/8/1934(H1N1). In a few lines: (§2)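 Time-of-addition on MDCK cells, PR8 MOI 1.0, 10 μM compound. Three arms: cells pretreated before infection; compound present during adsorption 1 h at 4 °C; or compound added after removal of unadsorbed virus. Virus yield at 24 h p.i. by plaque assay; n = 3.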

Series [8] concerns Influenza A virus. Put plainly: Antiviral activity against Influenza A virus (A/Puerto Rico/8/34(H1N1)) infected in MDCK cells assessed as virus yeild reduction at 10 uM treated post 1 hr of viral adsorption measured at 24 hrs post infection by crystal violet staining based plaque assay. Particulars: A/Puerto Rico/8/1934(H1N1). The class given is functional, cell-based. In a few lines:
as §2

For a further series, the system named is Vero. Put plainly: Inhibition of Influenza A virus (A/Puerto Rico/8/34(H1N1)) hemagglutinin expressed in African green monkey Vero cells assessed as reduction in acid-induced syncytium formation preincubated at pH 7 for 15 mins followed by incubation at pH 5 for 10 mins measured after 2 hrs by Hema3Stat Pak-staining based microscopic analysis. The class given is cell-based. Particulars: Influenza A virus (A/Puerto Rico/8/1934(H1N1)). The method, boiled down:
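Vero cells transfected with PR8 HA plasmid. At 16 h HA was cleaved with 5 μg/mL TPCK-trypsin for 15 min at 37 °C. Cells were preincubated with compound 15 min at 37 °C, then held at pH 5.0 with compound for 10 min at 37 °C. After rinsing, cells were kept 2 h in 10% FBS medium, stained with Hema3Stat Pak and examined for syncytia by microscopy.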

For series [9], the species on record is Canis lupus familiaris. Put plainly: Inhibition of MAPK signaling-mediated nuclear import of viral RNP in MDCK cells infected with Influenza A virus (A/Puerto Rico/8/34(H1N1)) assessed as ERK1/2 phosphorylation at 5 uM preincubated with virus for 1 hr followed by viral infection after 4 hrs by Western blot method relative to control (reference value: 1.4). The class given is cell-based. In a few lines: (§3)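 PR8 (MOI 1.0) pretreated with compound 1 h at 37 °C, then MDCK cells were kept in infecting medium with 5 or 10 μM for 4 h; ribavirin 50 μg/mL as comparator. Lysates were immunoblotted for phospho-ERK1/2, p38, NF-κB or Akt, with β-actin/GAPDH loading controls and AP/NBT-BCIP detection. Densitometry was normalised to uninfected cells (= 1.0); n = 3.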

Series [10] is filed under the species Canis lupus familiaris. In words: Inhibition of MAPK signaling-mediated nuclear import of viral RNP in MDCK cells infected with Influenza A virus (A/Puerto Rico/8/34(H1N1)) assessed as p38 phosphorylation at 10 uM preincubated with virus for 1 hr followed by viral infection after 4 hrs by Western blot method relative to control (reference value: 5.1). The class given is cell-based. The method, boiled down: as §3

The species entered for series [11] is Canis lupus familiaris. Put plainly: Inhibition of NFkappaB activation-mediated viral endocytosis in MDCK cells infected with Influenza A virus (A/Puerto Rico/8/34(H1N1)) assessed as Akt phosphorylation level at 5 uM preincubated with virus for 1 hr followed by viral infection measured after 4 hrs by Western blot method relative to control (reference value: 1.4). The class given is cell-based. In a few lines:
as §3
(In general: Immunoblotting shows a protein as a band on a membrane.)

The species named for series [12] is Canis lupus familiaris. Put plainly: Inhibition of NFkappaB activation-mediated viral endocytosis in MDCK cells infected with Influenza A virus (A/Puerto Rico/8/34(H1N1)) assessed as Akt phosphorylation level at 10 uM preincubated with virus for 1 hr followed by viral infection measured after 4 hrs by Western blot method relative to control (reference value: 1.4). The class given is cell-based. The method, boiled down:
as §3

The nature of series [13]: Drug uptake in human A549 cell cytoplasm at 20 uM after 4 hrs by DAPI staining based confocal microscopic analysis. The class given is ADME. Particulars: a549, 4 h. In a few lines: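 A549 cells incubated with 20 μM compound 4 h at 37 °C, then fixed and DAPI-stained. Compound intrinsic fluorescence located by confocal microscopy.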
Series [14] has as its system Influenza A virus. In words: Antiviral activity against Influenza A virus (A/Puerto Rico/8/34(H1N1)) infected in MDCK cells assessed as reduction in virus-induced cytopathic effect after 48 hrs by crystal violet staining based assay. The conditions noted are these: A/Puerto Rico/8/1934(H1N1). Type of series: functional, cell-based. The method, boiled down:
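MDCK cells infected with PR8 at MOI 0.1; compounds added in triplicate after inoculum removal. After 48 h cells were fixed with 4% formaldehyde and stained with 0.1% crystal violet. Dye was methanol-solubilised and read at 570 nm; IC50 was the concentration halving CPE.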

As to `O=C(Nc1ccccc1Nc1c2ccccc2nc2c1[nH]c1ccccc12)c1cccc(B(O)O)c1`, the selectivity ratio in series [1] worked out at 27.9. The IC50 in the series with Influenza A virus [2] is 2.3 µM; with Influenza A virus [4], 2.2 µM; in the series with Influenza A virus [5], 2.5 µM; in the series on Influenza A virus [6], 3.2 µM; with Influenza A virus [14], 5.1 µM. This compound showed a half-maximal cytotoxic concentration (CC50) at 48 h in [3] of 142 µM. For the same compound, the Activity entry in the series with Influenza A virus [4] and in the series with Influenza A virus [5] was “Dose-dependent effect” each time. Further, the outcome in the series with Influenza A virus [7] and in the series with Influenza A virus [8] was inactive. Also, the inhibition entry in the series on Vero was “inactive”. For the same compound, the fold change (FC) in the series filed under Canis lupus familiaris [9] amounted to 0.7; in the series listed under Canis lupus familiaris [10], 2.5; in the series filed under Canis lupus familiaris [11], 1.2; in the series filed under Canis lupus familiaris [12], 0.8. In addition, the Drug uptake entry in series [13] is on record as “Active”.
